# E coli WT exp: growth inhibitors of E. coli BW25113 wild type; OD600 absorbance; growth inhibition, % at 100 µM; actives 0.15% (n = 98,000); AID 710;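 active = growth inhibition above about 50% at one test dose, limit read from the data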;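 note: growth measured after 20 h incubation at 37 °C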
# CYP2C19 act: increases human CYP2C19 enzyme activity | 96,000 tested, under 10 active | activation factor at 5 µM | AID 1025 | recombinant CYP2C19, luciferin-H EGE luminescence; active compounds read high; 0 = fully inhibited enzyme, 1 = untreated enzyme;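 active = activation factor of at least 2 at 5 µM in the primary screen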;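 note: 0 = wells with 2.5 mM tranylcypromine and 1 = vehicle-only wells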
# Ecoli tolC: growth inhibitors of E. coli BW25113 tolC mutant. OD615. growth inhibition, % at 10 µM (by protocol). actives 2.2% (n = 65,000). AID 573;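 active = growth inhibition at or above a cutoff equal to the mean over every tested compound plus 3 SD, cut at about 60% in these data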;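 note: growth measured after 20 h incubation at 37 °C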
#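 Test system: tolC-deleted E. coli BW25113; medium: LB with kanamycin 50 µg/mL; compound: single-point testing at 10 µM; incubation: 20 h compound exposure of bacteria at 37 °C; signal: OD at 615 nm; evaluation: growth inhibition in percent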
# CYP2C9 inhib: inhibitors of human CYP2C9; P11712; CYP2C9 Supersomes, luciferin-H conversion, luminescence; inhibition, % at 5 µM; actives 20% (n = 96,000); AID 777;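 active = blocking of liver enzyme CYP2C9 beyond about 50% at 5 µM, limit read from the data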
# Target sequence (P11712 whole entry, looked up): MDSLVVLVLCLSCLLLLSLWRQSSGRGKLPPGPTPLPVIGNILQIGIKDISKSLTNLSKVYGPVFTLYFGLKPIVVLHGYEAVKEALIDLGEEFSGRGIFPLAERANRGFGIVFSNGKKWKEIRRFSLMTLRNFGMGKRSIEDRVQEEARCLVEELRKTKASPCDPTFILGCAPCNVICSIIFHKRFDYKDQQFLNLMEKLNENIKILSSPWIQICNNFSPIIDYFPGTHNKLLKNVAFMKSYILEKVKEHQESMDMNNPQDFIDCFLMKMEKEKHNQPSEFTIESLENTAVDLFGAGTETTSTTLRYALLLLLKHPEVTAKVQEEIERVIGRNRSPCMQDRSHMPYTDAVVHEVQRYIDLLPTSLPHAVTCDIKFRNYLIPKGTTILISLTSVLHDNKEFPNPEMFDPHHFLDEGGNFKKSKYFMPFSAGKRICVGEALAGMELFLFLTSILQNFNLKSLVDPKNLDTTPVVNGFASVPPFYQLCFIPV
# CYP2C9 act: activators of human CYP2C9 | recombinant CYP2C9, luciferin-H conversion, luminescence; active compounds read high; factor 1 = untreated enzyme, 0 = blocked | activation factor at 5 µM | actives 1.4% (n = 96,000) | AID 1024;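 active = activation factor of 2 or more for CYP2C9 at a 5 µM dose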;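 note: 0 = sulfaphenazole-blocked wells and 1 = vehicle-only wells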
# CYP2C19 inhib: inhibitors of human CYP2C19 | inhibition, % at 5 µM | actives 21% (n = 96,000) | AID 778 | CYP2C19 Supersomes, luciferin-H EGE luminescence, 30 min;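 active = CYP2C19 inhibition above a set limit at 5 µM in the primary screen, cut at about 50% in these data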;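 note: plate controls were negative control wells for no effect and 2.5 mM tranylcypromine positive control for full effect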
# Starred values were filed as active, the others as inactive; . = no result given. Sampled rows, rich in hits. Any-hit rate of the full collection: about 29%.
SMILES,E coli WT exp,CYP2C19 act,Ecoli tolC,CYP2C9 inhib,CYP2C9 act,CYP2C19 inhib
O=C(c1ccc(COc2ccc(Cl)cc2)o1)N1CCN(Cc2ccc3c(c2)OCO3)CC1,-19.0,0.8,95.7*,62.3*,0.4,16.0
CCOC(=O)CSc1nc2c(c(=O)n1-c1ccc(OC)cc1)SCC2,-5.0,0.8,-15.1,30.1,0.7,20.7
O=C(CCn1c(=O)c2ccccc2n(Cc2ccccc2)c1=O)NCc1ccc2c(c1)OCO2,-8.0,0.5,.,33.7,0.7,51.6*
O=C(Nc1ccc(Nc2ccccc2)cc1)c1ccco1,3.0,0.3,15.6,82.4*,0.2,67.0*
CCOCCCn1c(=N)c(C(=O)Nc2cc(C)on2)cc2c(=O)n3ccccc3nc21,.,.,-12.9,.,.,.
CCC(C)(C)NC(=O)CN(C(=O)CCC(=O)Nc1cc(C)ccn1)c1ccc2c(c1)OCO2,-6.0,0.4,-2.0,50.3*,0.5,57.7*
Cn1c(=O)oc2cc(S(=O)(=O)NCC3CCCO3)ccc21 (stereo not drawn),.,.,-28.5,.,.,.
CCOC(=O)Cc1csc(NC(=O)COc2ccc(N(C)S(=O)(=O)c3ccc(C)cc3)cc2)n1,-12.0,0.1,.,92.2*,0.1,92.0*
CCOC(=O)N1CCN(C(=O)c2oc3ccc(S(=O)(=O)N4CCCCCC4)cc3c2C)CC1,4.0,0.2,21.5,72.8*,0.3,79.9*
CCN(CC)C(=O)c1sc2nc(-c3ccccn3)[nH]c(=O)c2c1C,.,.,12.2,.,.,.
CCN1C(=O)CSc2ccc(C(=O)NCc3ccc(OC)cc3)cc21,-4.0,0.2,.,86.1*,0.1,79.8*
Nc1nc(N)c2sc3nc4c(cc3c2n1)CCC4,2.0,0.9,9.7,-0.1,1,11.9
COc1cccc(C(=O)CSc2nnc(CNS(=O)(=O)c3ccc(C)cc3)n2C)c1,-4.0,1,1.0,2.2,1,-1.5
CCC(C)[C@H](NC(=O)OC(C)(C)C)C(=O)N/N=C/c1ccc2nccnc2c1 (stereo partly drawn),-2.0,1,.,54.8*,0.5,-3.4
Cc1cccc(NCN2C(=O)c3ccccc3C2=O)c1,5.0,1,.,11.8,0.9,1.6
O=c1[nH]c(CN2CCN(Cc3ccccc3)CC2)nc2sc3c(c12)CCC3,.,.,1.6,.,.,.
Cc1ccc(C)c(NC(=O)Cn2nc(-c3ccccc3)nc2-c2ccccc2)c1,-5.0,0.8,.,-20.0,1.2,19.9
O=C(CCc1nc2ccccc2[nH]1)NCc1ccc2c(c1)OCO2,.,.,-8.7,.,.,.
COc1cccc(-c2nc(CS(=O)(=O)CC(=O)N3CCN(c4ccccn4)CC3)c(C)o2)c1,0.0,0.8,0.6,51.2*,0.5,21.0
N#Cc1ccccc1CSc1nc(O)cc(=O)[nH]1,0.0,1,-10.2,-10.3,1.1,-0.2
Cc1onc(-c2c(Cl)cccc2Cl)c1C(=O)NCCc1ccc(S(N)(=O)=O)cc1,0.0,0.7,.,72.7*,0.3,33.0
COC(=O)c1ccc(Oc2cc(C)nc(SC)n2)cc1,-7.0,0.1,3.8,72.1*,0.3,86.2*
O=C(N=NC(=O)c1ccc2c(O)n(C3CCCCC3)c(O)c2c1)c1cccnc1,-2.0,0.8,.,22.0,0.8,23.9
Cc1onc(-c2c(F)cccc2Cl)c1C(=O)OCN1C(=O)c2ccccc2C1=O,-5.0,0.4,6.2,42.4,0.6,55.6*
O=C(O)C1[C@H]2C(=O)N(C3CCCC3)C[C@]23C=C[C@H]1O3 (stereo partly drawn),5.0,1,-11.0,4.2,1,2.8
SMILES,E coli WT exp,CYP2C19 act,Ecoli tolC,CYP2C9 inhib,CYP2C9 act,CYP2C19 inhib
CC1(C)Nc2ccccc2N(CC(=O)N2CCCCC2)C1=O,3.0,1,-12.4,13.4,0.9,-3.8
O=C(CNC(=O)c1ccc(Cl)cc1)NCCCn1ccnc1,2.0,0.1,9.6,79.4*,0.2,85.2*
COc1ccc(NC(=O)CCC(=O)Nc2nnc(C(F)(F)F)s2)c(OC)c1,-1.0,0.6,.,65.2*,0.3,35.7
COC(=O)Cc1n[nH]c(=O)c2ccccc12,9.0,1,.,6.8,0.9,-3.7
O=C(NCC1CCCO1)c1ccc(CS(=O)(=O)Cc2ccc(F)cc2)o1 (stereo not drawn),-6.0,0.9,-19.7,31.0,0.7,5.3
O=C(O)CCCCCCC1C(=O)NC(=O)N1CCC(O)C1CCCCC1 (stereo not drawn),.,.,1.5,.,.,.
O=C(CC(C(=O)N1CCc2ccccc21)n1ccnc1)NCc1ccccc1 (stereo not drawn),4.0,0,.,72.8*,0.3,100.4*
COc1ccc(CNC(=O)CCOc2ccc(C(C)(C)C)cc2)cc1,-11.0,0.9,.,41.2,0.6,14.0
O=S(=O)(/C=C/c1ccccc1)Oc1ccccc1,28.0,0.2,.,-7.0,1.1,78.6*
Cn1c(=O)oc2cc(S(=O)(=O)Nc3cccc(C(=O)O)c3)ccc21,2.0,1.2,-8.5,-31.8,1.3,-21.2
CCCc1[nH]nc2c1C(c1cc(OC)ccc1F)C(C#N)=C(N)O2 (stereo not drawn),5.0,0.2,1.1,88.5*,0.1,81.0*
Cc1noc(/C=C/N(C)C)c1S(=O)(=O)N1CCCC(C(=O)NCc2cccs2)C1 (stereo not drawn),1.0,0.7,-7.0,67.9*,0.3,30.4
COC(=O)C1CSC(C(=O)OC)N1C(=O)CN1CC(C)OC(C)C1 (stereo not drawn),-5.0,1,.,-12.9,1.1,-1.4
CC(C)(C)NS(=O)(=O)c1ccc(NS(C)(=O)=O)cc1,5.0,0.9,.,41.0,0.6,14.1
CCC(C)c1c(O)nc(SCC(=O)c2ccccc2)[nH]c1=O (stereo not drawn),-2.0,0.9,-1.9,53.8*,0.5,13.0
CCC1Oc2ccccc2N(CC(=O)Nc2ccc(OC)cc2OC)C1=O (stereo not drawn),-11.0,0.6,-5.0,45.4,0.5,44.7
COc1cccc(C(C(=O)NC(C)(C)C)N(C(=O)CCC(=O)Nc2cc(C)on2)C2CC2)c1OC (stereo not drawn),2.0,1,-8.6,1.1,1,-4.8
Cc1nn(C(C)c2nc(-c3ccccc3)no2)c(C)c1[N+](=O)[O-] (stereo not drawn),-7.0,0.6,.,39.3,0.6,36.6
CC(c1nnc(Sc2nnnn2-c2ccccc2)n1-c1ccc(F)cc1)N(C)C (stereo not drawn),-13.0,0.9,-15.2,38.9,0.6,10.4
Cc1cc(C(=O)Nc2cccc(C(=O)O)c2)c(C)o1,-8.0,0.6,.,15.8,0.8,37.2
Cc1nn(C)c(C)c1NC(=O)CCSc1nc(-c2ccco2)cc(C(F)(F)F)n1,3.0,0.6,9.8,59.9*,0.4,37.9
CCc1cccc2c(SCC(=O)NCC3CCCO3)nc(-c3ccc(F)cc3)nc12 (stereo not drawn),-6.0,1,.,41.1,0.6,1.9
COc1ccccc1CCNC(=O)c1cnn2c(C(F)F)cc(C)nc12,1.0,0.2,11.6,-60.4,1.6,77.2*
COc1ccc(CCNC(=O)CC2Oc3ccc(Cl)cc3NC2=O)cc1OC (stereo not drawn),-2.0,0.4,-5.5,-50.7,1.5,58.8*
COc1cc(C(=O)Nc2ccccc2N2CCN(S(C)(=O)=O)CC2)cc(OC)c1OC,-11.0,0.9,-3.5,78.9*,0.2,14.1
CCC(=O)N1CCc2cc(S(=O)(=O)N3CCc4ccccc4C3)ccc21,-8.0,0.9,-4.2,6.7,0.9,6.9
NC(=O)NC(=O)COC(=O)c1ccccc1Oc1ccccc1,-3.0,0.9,-4.4,0.2,1,14.9

# Assay outcomes deposited in PubChem BioAssay by several laboratories.
